# Published values from different studies.
# Each line is one published result; the experiments were not run side by side.
# Target: Eukaryotic translation initiation factor 2-alpha kinase 1 (EIF2AK1, Homo sapiens, UniProt Q9BQI3)
SMILES,test,conditions,remaining binding [%]
COc1cnc(Nc2cccc(S(N)(=O)=O)c2)nc1N1CCN(c2ccccc2)CC1,"binding, competition with immobilised ligand",1 µM,100
CN(c1nccc(-c2cnn3ncccc23)n1)C1CC1,binding,1 µM,100
CN1CCN(c2cnc3c(C4CCN(C(=O)c5ccc(OC(F)(F)F)cc5N)CC4)ncnc3c2)CC1,"cell-free assay, competition with immobilised ligand",1 µM,100
O=C(NCCCN1CCOCC1)c1ccc(Nc2ncc(Cl)c(-c3ccc(Cl)s3)n2)cc1,"binding, competition with immobilised ligand",1 µM,97
COc1ncc2cc3ccccc3nc2c1C#N,"cell-free assay, competition with immobilised ligand",5 µM,100
C[C@@H]1CCN(c2nccc(-c3cnn4ncccc34)n2)C1,binding,1 µM,79
O=C(Nc1c[nH]nc1C(=O)NC1CCNCC1)c1cc(F)cc(F)c1,"binding, competition with immobilised ligand",1 µM,91
CS(=O)(=O)N1CCCC(NC(=O)[C@H](CCC2CCCCC2)NC(=O)c2ccc(CNC(=O)c3cnc4ccccn34)cc2)C1 (stereo partly shown),"cell-free assay, competition with immobilised ligand",0.1 µM,91
COc1cnc(Nc2cccc(S(N)(=O)=O)c2)nc1N1CCN(c2ccccc2)C(=O)C1,"binding, competition with immobilised ligand",1 µM,89
Nc1ncc2c(n1)-c1c([nH]c3ccc(C#CC4CC4)cc13)CCCC2,"binding, competition with immobilised ligand",1 µM,80
c1cncc(-c2cccc(Nc3nccc(NC4CCCCC4)n3)c2)c1,"binding, competition with immobilised ligand",10 µM,87
Cc1nc(C2CCN(C(=O)c3ccc(OC(F)(F)F)cc3N)CC2)c2ncc(N3CCN(C)CC3)cc2n1,"cell-free assay, competition with immobilised ligand",1 µM,85
N[C@H]1CCN(c2nccc(-c3cnn4ncccc34)n2)C1,binding,1 µM,78
C[C@@H](c1cccc(C#N)c1)n1cc(Cl)cc(C(N)=O)c1=N,"cell-free assay, competition with immobilised ligand",1 µM,95
CC1CCCN1c1nccc(-c2cnn3ncccc23)n1 (stereo not shown),binding,1 µM,100
O=C(c1ccc(Nc2nccc(-c3cc4ccccc4s3)n2)cc1)N1CCC(N2CCCC2)CC1,"binding, competition with immobilised ligand",1 µM,100
COc1ccnn2ncc(-c3ccnc(N(C)C)n3)c12,binding,1 µM,95
O=C(NCc1ncc(C(F)(F)F)cc1Cl)c1ccc2c(c1)C1(CCS(=O)(=O)CC1)[C@@H](C1CC1)N2S(=O)(=O)c1ccc(F)cc1,"cell-free assay, competition with immobilised ligand",1 µM,94
c1cnn2ncc(-c3ccnc(N4CCC45COC5)n3)c2c1,binding,1 µM,49
O=C(NCCCN1CCOCC1)c1ccc(Nc2nccc(-c3cc4ccccc4s3)n2)cc1,"binding, competition with immobilised ligand",1 µM,100
CC(=O)C1=C(C)N(c2cccc(C(F)(F)F)c2)C(=O)N[C@@H]1c1ccc(C#N)nc1,"cell-free assay, competition with immobilised ligand",1 µM,100
CN(C)c1ncc(F)c(-c2cnn3ncccc23)n1,binding,1 µM,100
